The values that follow come from ChEMBL document CHEMBL2375294, “Synthesis, structure-activity relationship analysis and kinetics study of reductive derivatives of flavonoids as Helicobacter pylori urease inhibitors” (Eur J Med Chem, 2013).

Structures are written as SMILES.

The target in one assay is T1, Urease subunit alpha/Urease subunit beta (Helicobacter pylori (strain ATCC 700392 / 26695) (Campylobacterpylori), UniProt P69996). Description: Competitive inhibition of Helicobacter pylori ATCC 43504 urease using urea as substrate by Lineweaver-Burk/Dixon plot analysis. An outline of the steps: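 Crude urease from H. pylori ATCC 43504, grown 24 h at 37 °C under microaerobic conditions in Brucella broth with 10% heat-inactivated horse serum. Enzyme (10 U) was pre-incubated with inhibitor for 1.5 h at room temperature. Ammonia was read by the indophenol method while urea varied at several inhibitor levels. Ki came from a Lineweaver–Burk slope replot x-intercept or a Dixon plot intersection. Run in triplicate.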
T1 sequence (P69996 whole entry): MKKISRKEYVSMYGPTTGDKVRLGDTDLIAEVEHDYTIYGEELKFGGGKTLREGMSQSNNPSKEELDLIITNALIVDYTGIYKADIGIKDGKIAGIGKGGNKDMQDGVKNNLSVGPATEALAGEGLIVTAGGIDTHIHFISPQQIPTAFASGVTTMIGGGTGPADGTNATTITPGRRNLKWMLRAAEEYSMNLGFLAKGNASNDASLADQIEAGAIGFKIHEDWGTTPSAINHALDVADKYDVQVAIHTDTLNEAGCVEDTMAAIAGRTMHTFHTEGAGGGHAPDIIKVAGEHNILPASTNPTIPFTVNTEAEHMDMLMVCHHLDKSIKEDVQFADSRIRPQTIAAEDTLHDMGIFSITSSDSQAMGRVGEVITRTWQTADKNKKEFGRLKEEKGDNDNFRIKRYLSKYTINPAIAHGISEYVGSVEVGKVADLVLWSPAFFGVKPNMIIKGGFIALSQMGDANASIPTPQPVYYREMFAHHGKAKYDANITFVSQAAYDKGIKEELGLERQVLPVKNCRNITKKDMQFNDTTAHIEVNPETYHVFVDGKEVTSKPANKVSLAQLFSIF
T1 sequence (P14916 whole entry, further chain): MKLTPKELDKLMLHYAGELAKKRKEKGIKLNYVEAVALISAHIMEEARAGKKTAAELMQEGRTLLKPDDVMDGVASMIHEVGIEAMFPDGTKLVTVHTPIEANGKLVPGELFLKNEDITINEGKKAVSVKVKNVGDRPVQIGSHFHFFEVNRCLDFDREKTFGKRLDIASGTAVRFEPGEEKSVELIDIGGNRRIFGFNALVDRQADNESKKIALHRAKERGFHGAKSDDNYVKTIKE
Take `Oc1ccc(C2=COc3c(ccc(O)c3O)C2)cc1`: the Ki (usually a measure of affinity in units of concentration, obtained from inhibition or displacement) came to 0.641 µM.

A further assay deals with T1, Urease subunit alpha/Urease subunit beta. Description: Inhibition of Helicobacter pylori ATCC 43504 urease-mediated ammonia production preincubated for 1.5 hrs by indophenol method.
For the compound `Oc1cc(O)c2c(c1)OC(c1ccccc1)C=C2` (stereo not given), the 50% inhibitory concentration (IC50) (usually the concentration that gives 50% inhibition) was 33.2 µM.
Consider `Oc1cc2c(c(O)c1O)C=CC(c1ccccc1)O2` (stereo not given), for which the 50% inhibitory concentration (IC50) amounted to 22.1 µM.
`COc1cc(O)c(C(=O)CCc2ccccc2)c(O)c1` registered a concentration for half-maximal inhibition (IC50) of 978 µM.
The same measure, in the same setting: for `COc1ccc(C2CC(O)c3c(OC)c(OC)c(OC)c(OC)c3O2)cc1` (stereo not given) the value was 4850 µM; for `COc1ccc(-c2coc3cc(OC)ccc3c2=O)cc1`, 3530 µM; for `COc1ccc(-c2coc3cc(O)ccc3c2=O)cc1` [FORMONONETIN], 2000 µM.
Same read-out and setting: next, `COc1ccc(C2=CCc3c(OC)c(OC)c(OC)c(OC)c3O2)cc1`: 3790 µM.
Same read-out and setting: next, `COc1ccc(C2=COc3cc(O)ccc3C2)cc1`: 86.2 µM; `O=c1cc(-c2ccccc2)oc2cc(O)cc(O)c12` [CHRYSIN]: 302 µM.
For `COc1ccc(C(C)C(=O)c2ccc(O)cc2O)cc1` (stereo not given), the concentration for half-maximal inhibition (IC50) amounted to 1050 µM.
On the same count and under the same terms, for `COc1ccc(C2COc3cc(OC)ccc3C2)cc1` (stereo not given) the value was 1780 µM; for `COc1cc(O)c(C(=O)CCc2ccccc2)c(OC)c1`, 1670 µM; for `O=c1c(O)c(-c2ccc(O)c(O)c2)oc2cc(O)cc(O)c12` [QUERCETIN], 11 µM.
For the compound `O=c1cc(-c2ccc(O)cc2)oc2cc(O)cc(O)c12` [APIGENIN], the IC50 came out at 138 µM.
As to `COc1ccc(C2COc3cc(OC)ccc3C2O)cc1` (stereo not given), the half-inhibitory concentration (IC50) was determined as 3870 µM.
As for `COc1cc(OC)c2c(=O)cc(-c3ccccc3)oc2c1` [CHRYSIN DIMETHYL ETHER], the midpoint of inhibition, the IC50, lay at 2180 µM.
`O=c1cc(-c2ccccc2)oc2cc(O)c(O)c(O)c12` [BAICALEIN] returned a half-maximal inhibitory concentration (IC50) of 291 µM.
Still for that read-out and setting: for `COc1ccc(C2C=Cc3c(OC)c(OC)c(OC)c(OC)c3O2)cc1` (stereo not given) the value was 4170 µM; for `Oc1ccc(C2=COc3c(ccc(O)c3O)C2)cc1`, 0.85 µM.
On to `O=c1cc(-c2ccc(O)c(O)c2)oc2cc(O)cc(O)c12` [LUTEOLIN], for which the IC50 was determined as 35.4 µM.
On the same count and under the same terms, next, `Oc1ccc(C2COc3cc(O)ccc3C2)cc1` (stereo not given): 92.9 µM; `O=c1c(-c2ccc(O)cc2)coc2cc(O)ccc12` [DAIDZEIN]: 556 µM; `COc1ccc(C2COc3cc(O)ccc3C2)cc1` (stereo not given): 358 µM.
Same read-out and setting: next, `COc1cc(O)c(C(=O)/C=C/c2ccccc2)c(OC)c1` [FLAVOKAWAIN B]: 1220 µM; `Oc1cc(O)c2c(c1)OC(c1ccc(O)c(O)c1)C=C2` (stereo not given): 4.42 µM.
The compound `O=C1CC(c2ccc(O)cc2)Oc2cc(O)cc(O)c21` (stereo not given) gave an IC50 of 328 µM.
On the same count and under the same terms, for `COc1ccc(-c2cc(=O)c3c(OC)c(OC)c(OC)c(OC)c3o2)cc1` [TANGERETIN] the value was 4630 µM; for `COc1ccc(C(C)C(=O)c2ccc(OC)cc2O)cc1` (stereo not given), 2180 µM.

For the next assay, the target named is Urease subunit alpha/Urease subunit beta (Helicobacter pylori (strain ATCC 700392 / 26695) (Campylobacterpylori)) (UniProt P69996+P14916). Description: Ratio of acetohydroxamic acid IC50 to compound IC50 for Helicobacter pylori ATCC 43504 urease.
Urease subunit alpha/Urease subunit beta (Helicobacter pylori (strain ATCC 700392 / 26695) (Campylobacterpylori)), sequence (P14916 whole entry, looked up): as the sequence (P14916 whole entry, further chain) above
Urease subunit alpha/Urease subunit beta (Helicobacter pylori (strain ATCC 700392 / 26695) (Campylobacterpylori)), sequence (P69996 whole entry, looked up): as the sequence (P69996 whole entry) above
For the compound `Oc1ccc(C2=COc3c(ccc(O)c3O)C2)cc1`, the Ratio IC50 amounted to 20.
